Screening data (PubChem BioAssay)
sPLA2-III inh: Blocks human group III sPLA2 activity; inhibition, % at 12.2 µM; AID 743126; Q9NZ20; QFRET BODIPY PC-A2 liposome hydrolysis, fluorescence; 370,000 tested, 0.56% active;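 active means inhibition above mean plus 3 SD of compounds lying within the high and low control bounds, cut at about 19% in these data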;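 further: 0% = median of test compound wells and 100% = no enzyme DMSO wells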
MsrA act: activators of bovine methionine sulfoxide reductase A; purified bovine MsrA, absorbance read-out; activation, % at 10.6 µM; 360,000 tested, 0.3% active; AID 602163; in the data active means activation above about 7.5%;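 further: 0% = vehicle and 100% = reference activator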
ARFGAP1 inh: inhibitors of rat ARFGAP1 | Arfgap1-stimulated ARF1 GTP hydrolysis, GDP FP detection | 360,000 tested, 0.26% active | inhibition, % at 16.5 µM | Q62848;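 active means inhibition above a per-plate limit, mean inhibition of low control wells plus 3 SD, cut at about 25% in these data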;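 further: 0% = DMSO wells with enzyme and 100% = wells lacking Arfgap1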
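Replicates: Single well per compound | Assay system: Truncated rat Arfgap1 GAP domain | Control set: No-Arfgap1 wells (100%) versus DMSO full-reaction wells (0%) | Times: Enzyme reaction 120 min at 25 °C after 20 min preincubation | Reagent: Human ARF1(Δ1-17)-GTP substrate | Measured by: Tracer-displacement fluorescence polarization with EDTA stop, 620/688 nm | Measure: Percent inhibition of Arfgap1-stimulated GTP hydrolysis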
MsrA inhibitor: inhibitors of bovine MsrA; purified bovine MsrA, absorbance read-out; inhibition, % at 15.5 µM; 360,000 tested, 0.75% active; in the data active means inhibition above about 4.5%;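 further: 0% = vehicle wells with enzyme and 100% = reference inhibitor wells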
NR1D1 modulator: modulators of human Rev-erb alpha DNA binding; Rev-erbα–FITC-DNA binding, fluorescence polarization, 90 min; activity, % at 10 µM; 370,000 tested, 0.79% active; AID 1259318;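 active means activity above about 14%, limit read from the data; passing the limit was not always enough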;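 further: 0% = DMSO wells with 35 nM protein and 100% = DMSO wells with 750 nM protein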
ASAP1 GAP inh: ASAP1 ArfGAP inhibition | Q9ULH1 | ASAP1-stimulated ARF1 GTP hydrolysis, GDP FP detection | inhibition, % at 16.5 µM | 360,000 tested, 0.19% active | AID 624377; in the data active means inhibition above about 25%;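 further: 0% = vehicle with enzyme and substrate and 100% = no enzyme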
NR1D1 mod conf: Rev-erb alpha (human) modulation, hit confirmation. shares compounds with NR1D1 modulator. Rev-erb alpha FITC-DNA binding, fluorescence polarization, 90 min. activation, % at 25 µM. 3,000 tested, 61% active. AID 1259319;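 active means activation at or above a set limit, or at least 3 SD above the negative control mean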;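 further: 0% = 35 nM protein with DMSO and 100% = 750 nM protein high control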
RORg DNA counter: affects RORgamma DNA binding in a Rev-erb alpha counter-screen | shares compounds with NR1D1 modulator | IC50, µM | 910 tested, 8% active | purified RORgamma protein-FITC-DNA binding, fluorescence polarization;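 active means Compounds whose fitted half-maximal concentration for disrupting protein-DNA binding is below 10 micromolar; the record names Rev-erb in its text, so the target is in doubt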
* hit, by the source's call. Shown are actives, neighbours in structure and some others; about 2.7% of the full set was active somewhere.

For CC(C)(C)OC(=O)NCc1cc(F)ccc1/C=C/S(=O)(=O)NCc1ccccc1 the results were sPLA2-III inh -8 and NR1D1 modulator 9.
For Cc1cc(NS(=O)(=O)c2ccc(NC(=O)CSc3nc4ncc(Br)cc4[nH]3)cc2)nc(C)n1 the results were sPLA2-III inh -4, MsrA act -2, ARFGAP1 inh -6, MsrA inhibitor 0, NR1D1 modulator -2 and ASAP1 GAP inh 6.
For Cc1cc(C)c2c(N)c(C(=O)N/N=C/c3cccs3)sc2n1 the results were sPLA2-III inh 2, MsrA act -4, ARFGAP1 inh 7, MsrA inhibitor 0, NR1D1 modulator 80*, ASAP1 GAP inh 0, NR1D1 mod conf 54* and RORg DNA counter >40.
`O=C1C(=Cc2ccccc2O)SC(=S)N1CCCN1CCOCC1` gave sPLA2-III inh -10, MsrA act 1, ARFGAP1 inh 1, MsrA inhibitor 0, NR1D1 modulator 4 and ASAP1 GAP inh 3.
`Cc1cc(C)c(N=C2SCC(=O)N2Cc2ccco2)c(C)c1` gave sPLA2-III inh 3, MsrA act -1, ARFGAP1 inh 8, MsrA inhibitor 0, NR1D1 modulator 43*, ASAP1 GAP inh -7, NR1D1 mod conf 37* and RORg DNA counter >40.
Screening O=C(CNC(=O)c1sc2ccccc2c1Cl)Nc1ccccc1F returned sPLA2-III inh 3, MsrA act -1, ARFGAP1 inh 7, MsrA inhibitor -1, NR1D1 modulator 44*, ASAP1 GAP inh 1 and NR1D1 mod conf 10.
O=S1(=O)c2ccc(N3CCC[C@@H]3CO)cc2O[C@H]2CCN1C2 was read as sPLA2-III inh 6 and NR1D1 modulator -4.
`Cc1cc(N2CCCC2)ccc1/C=C1\NC(=S)N(C)C1=O` gave sPLA2-III inh 7, MsrA act -2, ARFGAP1 inh -4, MsrA inhibitor 1, NR1D1 modulator 30*, ASAP1 GAP inh -1, NR1D1 mod conf 50* and RORg DNA counter >40.
CN(C)c1ccc(C=C2SC(=S)NC2=O)cc1 was read as sPLA2-III inh 7, MsrA act -3, ARFGAP1 inh -18, MsrA inhibitor -1, NR1D1 modulator 48*, ASAP1 GAP inh 9, NR1D1 mod conf 35* and RORg DNA counter >40.
Screening Cc1ccc2c(c1)C1CS(=O)(=O)N(Cc3ccc(F)cc3)CN1C2 (stereo not drawn) returned sPLA2-III inh 2 and NR1D1 modulator 1.
Screening Cc1c(N=C2N=C(NC(=O)c3ccc(F)cc3)c3ccccc32)c(=O)n(-c2ccccc2)n1C returned sPLA2-III inh 7, MsrA act 0, ARFGAP1 inh 7, MsrA inhibitor -1, NR1D1 modulator 92*, ASAP1 GAP inh 12 and NR1D1 mod conf 51*.
For COc1cc2oc(=O)cc(-c3ccc(-c4ccc(CO)cc4)cc3)c2c(OC)c1OC the results were sPLA2-III inh -12, MsrA act -8, ARFGAP1 inh 4, MsrA inhibitor 3, NR1D1 modulator 30*, ASAP1 GAP inh 11, NR1D1 mod conf 28* and RORg DNA counter >40.
`CC(C)(C)c1nc(SCC(=O)Nc2ccc3c(c2)OCCO3)c2ccccc2n1` gave sPLA2-III inh 15, MsrA act -12, ARFGAP1 inh 4, MsrA inhibitor 0, NR1D1 modulator 73*, ASAP1 GAP inh -3, NR1D1 mod conf 35* and RORg DNA counter 3*.
Cc1cc2ccccc2nc1SCC(=O)N1c2ccccc2CC1C (stereo not drawn) was read as sPLA2-III inh 8, MsrA act 7, ARFGAP1 inh -6, MsrA inhibitor 0, NR1D1 modulator 147*, ASAP1 GAP inh -6 and NR1D1 mod conf -2.
Screening COC(=O)C(C)(C)ONC(=O)Nc1ccccc1Cl returned sPLA2-III inh 1, MsrA act -4, ARFGAP1 inh 4, MsrA inhibitor 3, NR1D1 modulator -3 and ASAP1 GAP inh -2.
